≈ marks a conversion by molar mass, not a printed value. Entries after “also recorded” stand apart in the source; their conditions may differ.
How the values were obtained:
human recombinant ATX [1] = biological target: T1, human recombinant ATX (Homo sapiens, UniProt Q13822); assay: ATX inhibition, hydrolysis of FRET substrate FS-3; assay type: biochemical; conditions: for Mechanism: FS-3 0 to 10 μM, inhibitor at 0, 0.5 × IC50 or 2 × IC50
In short: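 Human ATX, C-terminal FLAG-tagged, expressed in Sf9 cells by baculovirus and purified on anti-FLAG beads. Fluorescence (485/528 nm) read every 2 min for 1 h. Percent activity taken at 1 h; IC50 (±SD) interpolated from a variable-slope Hill fit.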

human recombinant ATX [2] = biological target: T1, human recombinant ATX; assay: ATX inhibition, hydrolysis of nucleotide substrate pNP-TMP; assay type: biochemical; conditions: 1 mM pNP-TMP, 4 nM human rATX
In short: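 Purified FLAG-tagged human ATX from the Sf9 baculovirus system was run with nucleotide substrate pNP-TMP in triplicate wells. Absorbance at 405 nm read every 2 min for 1 h; triplicate means recorded and percent activity derived from the 1 h point.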

LPAR1 = LPAR1 (Homo sapiens, UniProt Q92633); assay: LPA1 receptor antagonism, calcium mobilization in LPA1 RH7777 cells; assay type: cell-based; conditions: for LPAR1 inhibitory activity: result in words
Sequence of LPAR1 (Q92633 whole entry, species assumed): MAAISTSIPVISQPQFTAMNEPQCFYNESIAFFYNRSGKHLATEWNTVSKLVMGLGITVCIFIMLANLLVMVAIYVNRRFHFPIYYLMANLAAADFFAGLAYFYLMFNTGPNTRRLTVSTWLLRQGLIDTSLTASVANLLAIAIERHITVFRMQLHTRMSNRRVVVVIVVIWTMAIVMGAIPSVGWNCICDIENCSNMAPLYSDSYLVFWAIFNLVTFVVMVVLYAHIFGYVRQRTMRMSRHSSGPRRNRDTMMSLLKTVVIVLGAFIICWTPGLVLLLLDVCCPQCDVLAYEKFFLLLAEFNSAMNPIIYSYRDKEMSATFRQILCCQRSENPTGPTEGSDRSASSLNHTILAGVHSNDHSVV
In short: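 Stably LPA1-overexpressing rat hepatoma RH7777 cells, kept in DMEM, 10% FBS, 2 mM L-glutamine, 250 μg/mL G418, 37 °C, 5% CO2. Plated at 5 × 10^4 cells/well on poly-L-lysine overnight, serum-deprived 4 h in Krebs buffer (pH 7.4), loaded 30 min with 4.5 μg/mL Fura-2AM. Compound dose range tested with and without LPA 18:1 at its EC50 concentration. Fluorescence 340/510 and 380/510 nm every 3.42 s for 70 s. Triplicate mean ratios normalized to LPA Emax; IC50 from variable-slope fit.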

log P = assay type: physicochemical
Water solubility = assay type: physicochemical
[3] = Experimental pIC50, -log IC50, ATX enzyme inhibition
[4] = IC50 (nM ± SD) vs FS-3, 1 μM FS-3, 4 nM human rATX, 1 h
[5] = IC50 (nM) ATX enzyme, QSAR data set, compounds of this study

IC50 (human recombinant ATX [1]; [3]) [nM] | Mechanism (human recombinant ATX [1]) | IC50 (human recombinant ATX [1]; [4]) [nM] | IC50 (human recombinant ATX [1]; [5]) [nM] | pNP-TMP inhibition (human recombinant ATX [2]) | logP (log P) | solubility (Water solubility) [µg/mL] | IC50 (LPAR1) [nM] | Compound | LPAR1 inhibitory activity (LPAR1)
219 | Competitive | 219 ± 25.2 | 219 | none | 3.68 | > 100 | – | CS(=O)(=O)N(c1cc(C(=O)Nc2cc(F)c(Cl)c(F)c2)c(Cl)cc1Cl)C1CCOCC1 [Compound 11, 2,4-dichloro-N-(4-chloro-3,5-difluorophenyl)-5-(N-(tetrahydro-2H-pyran-4-yl)-methylsulfonamido)-benzamide] | neither compound 10 nor compound 11 showed any LPAR1 inhibitory activity; also recorded: no LPAR1 inhibitory activity
– | – | > 1000 | ≥ 1000 | none | 2.91 | 50 (≈ 127 µM) | > 1000 | N#CC(c1ccc(F)c(C(=O)Nc2cc(F)c(F)c(F)c2)c1)N1CCOCC1 (stereo not drawn) [Compound 14, 5-(cyano(morpholino)methyl)-2-fluoro-N-(3,4,5-trifluorophenyl)-benzamide] | –
> 1000 | – | > 1000 | ≥ 1000 | none | 2.44 | > 100 | > 1000 | O=C(Nc1cc(F)c(F)c(F)c1)c1cc(C(C(=O)O)N2CCOCC2)ccc1F (stereo not drawn) [Compound 15, 2-(4-fluoro-3-((3,4,5-trifluorophenyl)-carbamoyl)-phenyl)-2-morpholinoacetic acid] | –
– | Competitive | 220 ± 14.7 | – | none | 3.2 | > 100 | – | CS(=O)(=O)N(c1cc(C(=O)Nc2cc(F)c(F)c(F)c2)c(Cl)cc1Cl)C1CCOCC1 [Compound 10, 2,4-dichloro-5-(N-(tetrahydro-2H-pyran-4-yl)-methylsulfonamido)-N-(3,4,5-trifluorophenyl)-benzamide] | neither compound 10 nor compound 11 showed any LPAR1 inhibitory activity; also recorded: no LPAR1 inhibitory activity
